ChEMBL document CHEMBL3596176, “Geleganidines A-C, Unusual Monoterpenoid Indole Alkaloids from Gelsemium elegans” (J Nat Prod, 2015)

Columns and labels:
MCF7 = test: Cytotoxicity against human MCF7 cells assessed as inhibition of cell growth after 72 hrs by MTT assay; format: functional, cell-based; conditions: MCF7, 72 h
How it was run: (§1)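 Cells kept in RPMI 1640 plus 10% FBS at 37 °C in humidified 5% CO2. Seeded for 24 h, then exposed to a range of compound concentrations for 72 h. MTT (5 mg/mL solution) added, followed by 4 h incubation. Medium removed and formazan dissolved in DMSO; absorbance at 570 nm. IC50 taken from dose-response curves, reported as mean ± SD.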

[1] = Cytotoxicity against rat PC12 cells assessed as inhibition of cell growth after 72 hrs by MTT assay; format: functional, cell-based; conditions: PC-12, 72 h; how it was run: as §1

In the case of `C/C=C1\CN(C(=O)N2C/C(=C\C)[C@@H]3C[C@H]4OC[C@@H]3[C@@H]2C[C@@]42C(=O)N(OC)c3cc(OC)ccc32)[C@H]2C[C@@]3(C(=O)N(OC)c4ccccc43)[C@H]3C[C@@H]1[C@@H]2CO3`, the IC50 (MCF7) is reported as > 50 µM and the IC50 [1] is reported as 16.1 µM.

For `C/C=C1\CN[C@H]2C[C@@]3(C(=O)N(OC)c4ccccc43)[C@H]3C[C@@H]1[C@@H]2CO3`, the IC50 (MCF7) was > 50 µM and the IC50 [1] was > 50 µM.

With `C/C=C1\CN(C=O)[C@H]2C[C@@]3(C(=O)N(OC)c4cc(OC)ccc43)[C@H]3C[C@@H]1[C@@H]2CO3` the IC50 (MCF7) was > 50 µM and the IC50 [1] was > 50 µM.

With `C/C=C1\CN2C(=O)[C@]3(c4ccc(OC)cc4N)C[C@H]2[C@H]2CO[C@@H]3C[C@@H]12` the IC50 (MCF7) was > 50 µM and the IC50 [1] was > 50 µM.

For `C/C=C1\CN[C@H]2C[C@@]3(C(=O)N(OC)c4cc(OC)ccc43)[C@H]3C[C@@H]1[C@@H]2CO3`, the IC50 (MCF7) was > 50 µM and the IC50 [1] was > 50 µM.

For `C/C=C1\CN2C(=O)[C@]3(c4ccc(OC)cc4NOC)C[C@H]2[C@H]2CO[C@@H]3C[C@@H]12`, the IC50 (MCF7) was > 50 µM and the IC50 [1] was > 50 µM.

With `C/C=C1\CN2C(=O)[C@]3(c4ccc(OC)cc4/N=N/c4cc(OC)ccc4[C@@]45C[C@H]6[C@H]7CO[C@@H]4C[C@H]7/C(=C/C)CN6C5=O)C[C@H]2[C@H]2CO[C@@H]3C[C@@H]12` the IC50 (MCF7) was 38.4 µM and the IC50 [1] was > 50 µM.
